Laboratory results reported in ChEMBL document CHEMBL1143606, “3-Aminopyrazole inhibitors of CDK2/cyclin A as antitumor agents. 2. Lead optimization” (J Med Chem, 2005).
Values after ≈ are worked out from the molar mass of the structure shown. Values joined by “and” are separate entries in the source; they are usually repeats but may differ in a detail not shown here. Identical values can stand only once.

What was measured:
A2780 [1] = assay: Inhibitory concentration towards human ovarian carcinoma cell line A2780; format: functional, cell-based
physchem [2] = conditions: aqueous buffer, pH 7
[3] = molecular target: Cyclin-dependent kinase 2/cyclin A (Homo sapiens, UniProt P24941); assay: Inhibition of cyclin dependent kinase 2-cyclin A; format: protein-complex assay
[4] = rat, plasma
HT-29 [5] = assay: Percent of BrdU incorporation in Brdu positive HT-29 cells at 1 uM concentration of compound; format: functional, Homo sapiens
[6] = Half-life of compound in plasma of CD-1 mice upon o.s. dose; format: ADME, cell-free; conditions: CD-1, mouse, po
Outline: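 Mice dosed orally at 10 mg/kg in PEG 400/glucosate vehicle (preliminary PK, with iv and oral legs); plasma terminal half-life determined.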

A2780 [7] = assay: Inhibitory concentration towards Human ovarian carcinoma cell line A2780; format: functional, cell-based
[8] = molecular target: T1, Cyclin-dependent kinase 2/cyclin E (Homo sapiens, UniProt P24941); assay: Inhibition of cyclin dependent kinase 2-cyclin E (n=4); format: protein-complex assay
Outline: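 Kinase inhibition assay run by a previously reported method. IC50 is the mean of values from nonlinear least-squares regression fits, with at least two independent experiments per compound. Coefficient of variation of the mean was 10% to 24%.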

[9] = mouse, in vivo
[10] = Inhibition of glycogen synthase kinase-3 beta (n=6)
Outline: (§1)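 IC50 from at least two independent experiments; value is the mean of IC50s obtained by nonlinear least-squares regression fitting. Coefficient of variation of the mean 10% to 24%. GSK-3β belonged to a panel of 30 serine-threonine and tyrosine kinases.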

HT-29 [11] = assay: Inhibitory concentration towards human colon cancer HT-29 cell line; format: functional, cell-based
[12] = molecular target: T2, Cyclin-dependent kinase 4/cyclin D1 (Homo sapiens, UniProt P11802); assay: Inhibition of cyclin-dependent kinase 4-cyclin D1 (n=2); format: protein-complex assay; outline: as §1
[13] = molecular target: T3, Cyclin-dependent kinase 1/cyclin B (Homo sapiens, UniProt P06493); assay: Inhibition of cyclin dependent kinase 1-cyclin B (n=4); format: protein-complex assay; outline: as §1
[14] = mouse, in vivo, iv
physchem [15] = conditions: aqueous buffer
[16] = mouse, in vivo; remark: listed apart in the source
[17] = molecular target: Cyclin-dependent kinase 5/CDK5 activator 1 (Homo sapiens, UniProt Q00535); assay: Inhibition of cyclin-dependent kinase 5 p25 alpha (n=4); format: protein-complex assay; outline: as §1
HT-29 [18] = assay: Percent of BrdU incorporation in Brdu positive HT-29 cells at 3 uM concentration of compound; format: functional, Homo sapiens
HCT-116 = assay: Inhibitory concentration towards HCT 116 human colon cancer cell line; format: functional, cell-based
HT-29 [19] = assay: Percent of BrdU incorporation in HT-29 cells at 1 uM concentration of compound; format: functional
[20] = molecular target: T3, Cyclin-dependent kinase 1/cyclin B; assay: Inhibition of cyclin dependent kinase 1-cyclin B (n=6); format: protein-complex assay; outline: as §1
[21] = molecular target: T2, Cyclin-dependent kinase 4/cyclin D1; assay: Inhibition of cyclin-dependent kinase 4-cyclin D1 (n=4); format: protein-complex assay; outline: as §1
[22] = molecular target: T1, Cyclin-dependent kinase 2/cyclin E; assay: Inhibition of cyclin dependent kinase 2-cyclin E (n=6); format: protein-complex assay; outline: as §1
A2780 [23] = assay: Percent inhibition tumor growth of Human ovarian cancer cell A2780 in mice when administered 7.5 mg/kg twice a day for 20 days; format: functional; conditions: Mus musculus, A2780, 480 h
Outline: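 A2780 tumor kept by sc passage of 20-30 mg brei in athymic mice. Fragments implanted sc in left flank of nude mice, 10 mice/group. Dosing began at measurable tumors (mean 0.13 g, day 8). Dosed orally in 50% PEG 400/glucosate. Body weight followed. Data from a single experiment.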

HT-29 [24] = assay: Percent of BrdU incorporation in HT-29 cells at 3 uM concentration of compound; format: functional
[25] = Inhibition of glycogen synthase kinase-3 beta (n=13); outline: as §1

T2 sequence (P11802 whole entry): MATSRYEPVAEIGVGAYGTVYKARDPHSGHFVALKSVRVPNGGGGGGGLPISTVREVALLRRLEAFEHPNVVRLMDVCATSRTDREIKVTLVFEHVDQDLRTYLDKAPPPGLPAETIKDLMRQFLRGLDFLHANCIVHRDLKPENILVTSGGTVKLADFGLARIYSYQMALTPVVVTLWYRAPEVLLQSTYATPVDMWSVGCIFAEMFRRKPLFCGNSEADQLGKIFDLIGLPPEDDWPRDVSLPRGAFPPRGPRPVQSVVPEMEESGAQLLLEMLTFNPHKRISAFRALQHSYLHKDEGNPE
T2 sequence (P24385 whole entry, further chain): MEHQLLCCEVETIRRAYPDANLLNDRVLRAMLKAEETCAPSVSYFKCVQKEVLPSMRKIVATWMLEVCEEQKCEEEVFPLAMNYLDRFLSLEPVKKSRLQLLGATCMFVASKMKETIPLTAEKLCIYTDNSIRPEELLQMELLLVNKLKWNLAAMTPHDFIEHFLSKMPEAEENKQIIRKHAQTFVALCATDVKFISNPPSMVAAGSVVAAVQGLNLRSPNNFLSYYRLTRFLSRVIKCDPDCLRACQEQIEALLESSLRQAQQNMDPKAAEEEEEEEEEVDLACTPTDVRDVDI
Cyclin-dependent kinase 5/CDK5 activator 1, sequence (Q00535 whole entry): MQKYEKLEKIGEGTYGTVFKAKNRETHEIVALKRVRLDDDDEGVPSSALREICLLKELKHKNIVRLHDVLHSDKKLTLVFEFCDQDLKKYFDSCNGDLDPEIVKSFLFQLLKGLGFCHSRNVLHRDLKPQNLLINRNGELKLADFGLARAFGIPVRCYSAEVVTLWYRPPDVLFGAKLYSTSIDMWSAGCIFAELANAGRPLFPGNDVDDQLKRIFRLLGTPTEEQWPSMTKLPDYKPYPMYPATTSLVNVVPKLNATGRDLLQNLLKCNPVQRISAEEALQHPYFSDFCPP
Cyclin-dependent kinase 5/CDK5 activator 1, sequence (Q15078 whole entry, further chain): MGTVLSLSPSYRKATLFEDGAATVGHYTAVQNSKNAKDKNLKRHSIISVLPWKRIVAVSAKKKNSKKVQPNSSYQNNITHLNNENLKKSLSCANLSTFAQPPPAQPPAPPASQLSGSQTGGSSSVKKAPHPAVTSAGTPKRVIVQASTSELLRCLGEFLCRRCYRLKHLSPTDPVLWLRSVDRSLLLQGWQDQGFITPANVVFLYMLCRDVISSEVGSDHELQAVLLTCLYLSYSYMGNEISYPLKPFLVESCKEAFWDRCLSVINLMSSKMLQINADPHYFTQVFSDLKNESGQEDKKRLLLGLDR

SMILES | IC50 (A2780 [1]) [nM] | solubility (physchem [2]) [µM] | IC50 [3] [nM] | Binding [4] | other results
CC(C(=O)Nc1cc(C2CC2)[nH]n1)c1ccc(-n2cc[nH]c2=O)cc1 (configuration not stated) | 6980 | 233 (≈ 78.6 µg/mL) | 11 | 74% | –
C[C@H](C(=O)Nc1cc(C2CC2)[nH]n1)c1ccc(N2CCOC2=O)cc1 | 790 | 232 (≈ 79 µg/mL) | 20 | 73% and 74% | Activity (HT-29 [5]): 65%; half-life [6]: 3.1 h; IC50 (A2780 [7]): 716 nM; IC50 [8]: 37 nM; Vss [9]: 0.573 L/kg; IC50 [10]: 406 nM; IC50 (HT-29 [11]): 751 nM; IC50 [12]: > 10000 nM; IC50 [13]: 243 nM; T1/2 [14]: 2.8 min; solubility (physchem [15]): 225 µM (≈ 76.6 µg/mL); Clearance [16]: 4.7 mL/min/kg; IC50 [17]: 57 nM; Activity (HT-29 [18]): 0.7%; IC50 (HCT-116): 1130 nM
C[C@H](C(=O)Nc1cc(C2CC2)[nH]n1)c1ccc(N2CCCC2)cc1 | 220 | 24 (≈ 7.79 µg/mL) | – | 98% | –
CC(C(=O)Nc1cc(C2CC2)[nH]n1)c1ccc(-n2cn[nH]c2=O)cc1 (configuration not stated) | 8390 | 109 (≈ 36.9 µg/mL) | 73 | 58% | –
CC(C(=O)Nc1cc(C2CC2)[nH]n1)c1ccc(N2Cc3ccccc3C2=O)cc1 (configuration not stated) | 4750 | 12 (≈ 4.64 µg/mL) | 13 | – | –
CC(C(=O)Nc1cc(C2CC2)[nH]n1)c1ccc(N2CC(=O)NC2=O)cc1 (configuration not stated) | 4540 | 201 (≈ 71 µg/mL) | 17 | 67% | –
CC(C(=O)Nc1cc(C2CC2)[nH]n1)c1ccc(N2CCNC2=O)cc1 (configuration not stated) | 2250 | 224 (≈ 76 µg/mL) | 12 | 74% | –
C[C@H](C(=O)Nc1cc(C2CC2)[nH]n1)c1ccc(N2CCCC2=O)cc1 | 800 | – | 37 | – | Brdu positive (HT-29 [19]): 25%; IC50 [20]: 208 nM; IC50 [21]: > 10000 nM; IC50 [22]: 55 nM; IC50 (A2780 [7]): 744 nM; IC50 (HT-29 [11]): 639 nM; inhibition in vivo at 7.5 mg/kg (A2780 [23]): 73%; Brdu positive (HT-29 [24]): 4%; IC50 [25]: 732 nM; IC50 (HCT-116): 1350 nM
C[C@@H](C(=O)Nc1cc(C2CC2)[nH]n1)c1ccc(N2CCNC2=O)cc1 | 13200 | 220 (≈ 74.7 µg/mL) | 455 | 74% | –
C[C@@H](C(=O)Nc1cc(C2CC2)[nH]n1)c1ccc(N2Cc3ccccc3C2=O)cc1 | – | 51 (≈ 19.7 µg/mL) | 170 | – | –
CO[C@H](C(=O)Nc1cc(C2CC2)n[nH]1)c1ccccc1 | – | – | 2000 | – | –
CC(C(=O)Nc1cc(C2CC2)[nH]n1)c1ccc(N2CCOC2=O)cc1 (configuration not stated) | 1040 | 222 (≈ 75.6 µg/mL) | 25 | 73% | –
CC(C(=O)Nc1cc(C2CC2)[nH]n1)c1ccc(N2CCN(Cc3ccccc3)C2=O)cc1 (configuration not stated) | – | – | 1450 | – | –
COC(C(=O)Nc1cc(C2CC2)[nH]n1)c1ccccc1 (configuration not stated) | – | – | 5000 | – | –
C[C@H](C(=O)Nc1cc(C2CC2)[nH]n1)c1ccc(N2CCNC2=O)cc1 | 1270 | > 225 | 2 | 74% | –
CC(C(=O)Nc1cc(C2CC2)[nH]n1)c1ccccc1 (configuration not stated) | – | – | 169 | – | –
CC(C(=O)Nc1cc(C2CC2)[nH]n1)c1ccc(N2CCCCC2=O)cc1 (configuration not stated) | > 10000 | – | 240 | – | –
C[C@@H](C(=O)Nc1cc(C2CC2)[nH]n1)c1ccc(N2CCN(C)C2=O)cc1 | – | – | 8500 | – | –
CC(C(=O)Nc1cc(C2CC2)[nH]n1)c1ccc(N2CCCC2)cc1 (configuration not stated) | 370 | 3 (≈ 0.973 µg/mL) | – | 96% | –

SMILES | IC50 (A2780 [1]) [nM] | solubility (physchem [2]) [µM] | IC50 [3] [nM] | Binding [4] | other results
CC(C(=O)Nc1cc(C2CC2)[nH]n1)c1ccc(N2CCC(C(N)=O)C2=O)cc1 (configuration not stated) | 5710 | 120 (≈ 45.8 µg/mL) | 20 | 57% | –
CC(C(=O)Nc1cc(C2CC2)[nH]n1)c1ccc(N2CCCS2(=O)=O)cc1 (configuration not stated) | 5240 | 135 (≈ 50.6 µg/mL) | – | 78% | –
CC(C(=O)Nc1cc(C2CC2)[nH]n1)c1ccc(N2CCCC2=O)cc1 (configuration not stated) | 630 | – | 169 | – | –
C[C@@H](C(=O)Nc1cc(C2CC2)[nH]n1)c1ccc(N2CCOC2=O)cc1 | – | 220 (≈ 74.9 µg/mL) | 2500 | 72% | –
C[C@@H](C(=O)Nc1cc(C2CC2)[nH]n1)c1ccc(N2CCCC2=O)cc1 | 12200 | – | 2500 | – | –
O=C(Cc1ccc2ccccc2c1)Nc1cc(C2CC2)n[nH]1 | – | 22 (≈ 6.41 µg/mL) | – | 99% | –
C[C@H](C(=O)Nc1cc(C2CC2)[nH]n1)c1ccc(N2Cc3ccccc3C2=O)cc1 | 1020 | 5 (≈ 1.93 µg/mL) | 2 | – | –
CC(C(=O)Nc1cc(C2CC2)[nH]n1)c1ccc(N2C(=O)CCC2C)cc1 (configuration not stated) | 6400 | 222 (≈ 78.2 µg/mL) | 150 | 67% | –
C[C@H](C(=O)Nc1cc(C2CC2)[nH]n1)c1ccccc1 | – | – | 84 | – | –
CC(C(=O)Nc1cc(C2CC2)[nH]n1)c1ccc(N2C(=O)CNC2=O)cc1 (configuration not stated) | > 10000 | – | 124 | – | –
CO[C@@H](C(=O)Nc1cc(C2CC2)n[nH]1)c1ccccc1 | – | – | > 10000 | – | –
CC(C(=O)Nc1cc(C2CC2)[nH]n1)c1ccc(N2CCN(C)C2=O)cc1 (configuration not stated) | 1680 | – | 29 | – | –
N[C@H](C(=O)Nc1cc(C2CC2)[nH]n1)c1ccccc1 | – | – | 960 | – | –
O=C(Nc1cc(C2CC2)[nH]n1)C(c1ccccc1)c1ccccc1 | – | – | > 10000 | – | –
O=C(Nc1cc(C2CC2)[nH]n1)C(F)c1ccccc1 (configuration not stated) | – | – | 99 | – | –
O=C(Nc1cc(C2CC2)n[nH]1)C(=O)c1ccccc1 | – | – | 2600 | – | –
C[C@H](C(=O)Nc1cc(C2CC2)[nH]n1)c1ccc(N2CCN(C)C2=O)cc1 | 1400 | – | 17 | – | –
C[C@@H](C(=O)Nc1cc(C2CC2)[nH]n1)c1ccccc1 | – | – | 6000 | – | –
CC(C(=O)Nc1cc(C2CC2)[nH]n1)c1ccc(N2C(=O)CCC2c2ccccc2)cc1 (configuration not stated) | 15300 | 50 (≈ 20.7 µg/mL) | 200 | 97% | –
